Experimental data from different studies.
Lines come from different studies, so protocols differ.
Target: Cyclin-dependent kinase 13 (CDK13, Homo sapiens, UniProt Q14004)

| SMILES | read-out | method | concentration | remaining binding |
| --- | --- | --- | --- | --- |
| C[C@H]1CCN(c2nccc(-c3cnn4ncccc34)n2)C1 | binding |  | 1 µM | 84% |
| O=C(Nc1c[nH]nc1C(=O)NC1CCNCC1)c1cc(F)cc(F)c1 | binding | competition with immobilised ligand | 1 µM | 100% |
| O=C(c1ccc(Nc2nccc(-c3cc4ccccc4s3)n2)cc1)N1CCC(N2CCCC2)CC1 | binding | competition with immobilised ligand | 1 µM | 92% |
| FC(F)(F)Oc1cccc(-c2cnc3ccc(-c4ccncc4)nn23)c1 | cell-free assay | competition with immobilised ligand | 5 µM | 99% |
| CC1CCCN1c1nccc(-c2cnn3ncccc23)n1 (stereo not shown) | binding |  | 1 µM | 100% |
| O=C(Nc1cccnn1)N1CCC(=Cc2cccc(Oc3ccc(C(F)(F)F)cn3)c2)CC1 | cell-free assay | competition with immobilised ligand | 1 µM | 100% |
| CN(C)c1nccc(-c2cnn3ncccc23)n1 | binding |  | 1 µM | 84% |
| CC(=O)c1c(NS(C)(=O)=O)c2cc(-c3ccc(Cl)cc3)c(-c3ccc(Cl)cc3Cl)nc2n(C)c1=O | cell-free assay | competition with immobilised ligand | 1 µM | 96% |
| N[C@@H]1CCN(c2nccc(-c3cnn4ncccc34)n2)C1 | binding |  | 1 µM | 54% |
| COc1ncc2cc3ccccc3nc2c1C#N | cell-free assay | competition with immobilised ligand | 5 µM | 92% |
| O=C(Nc1cccnn1)N1CC(C/C=C/c2cncc(Oc3ccc(C(F)(F)F)cn3)n2)C1 | cell-free assay | competition with immobilised ligand | 1 µM | 98% |
| O=C(c1ccc(Nc2ncc(Cl)c(-c3cc4ccccc4s3)n2)cc1)N1CCC(N2CCCC2)CC1 | binding | competition with immobilised ligand | 1 µM | 36% |
| O=C(O)[C@H]1[C@H](Cn2nnc3ccccc3c2=O)CC[C@@H]1C(=O)c1ccc(OCCC2CCOCC2)cc1 | cell-free assay | competition with immobilised ligand | 1 µM | 93% |
| CN(CCCC(F)(F)F)c1nccc(-c2cnn3ncccc23)n1 | binding |  | 1 µM | 100% |
| COCCOc1nc(-c2ccc(Cl)nc2)nc2c1CN(C(=O)c1ncn3ccccc13)CC2 | cell-free assay | competition with immobilised ligand | 0.1 µM | 100% |
| CN(c1nccc(-c2cnn3ncccc23)n1)C1CC1 | binding |  | 1 µM | 100% |
| O=C(NCCCN1CCOCC1)c1ccc(Nc2nccc(-c3cc4ccccc4s3)n2)cc1 | binding | competition with immobilised ligand | 1 µM | 68% |
| COc1cnc(Nc2cccc(S(N)(=O)=O)c2)nc1N1CCN(c2ccccc2)C(=O)C1 | binding | competition with immobilised ligand | 1 µM | 94% |
| CN(C)C(=O)Cn1cc(-c2nc([C@@](C)(c3ccc(-c4cnc(N)nc4)cc3)C3CC3)no2)cn1 | cell-free assay | competition with immobilised ligand | 1 µM | 83% |
